From ChEMBL document CHEMBL3297654, “Synthesis, antimicrobial and cytotoxic activities, and structure-activity relationships of gypsogenin derivatives against human cancer cells” (Eur J Med Chem, 2014)

Key:
HL-60 [1] = assay: Antiproliferative activity against human HL60 cells after 24 and 72 hrs by MTT assay; type: functional, cell-based
In short: (§1)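 ATCC human cell lines are kept in RPMI, DMEM or McCoy's 5A with 10–15% heat-inactivated FCS at 37 °C and 5% CO2. They are seeded at 1×10^4–1×10^5 cells/mL in 48-well plates and exposed to 0.5, 10, 20 or 40 µM. Viability is read by MTT (590 nm) at 24 and 72 h. Growth is expressed relative to untreated cells and IC50 is fitted, in triplicate.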

Caco-2 [2] = assay: Antiproliferative activity against human Caco2 cells after 24 and 72 hrs by MTT assay; type: functional, cell-based; in short: as §1
Caco-2 [3] = assay: Induction of necrosis in human Caco2 cells at 0.5 uM after 48 hrs by Hoechst 33258/propidium iodide staining based phase contrast microscopic analysis; type: functional
In short: (§2)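 Cells in 48-well plates treated with 0.5, 10, 20 or 40 µM for 24 and 48 h. Values are read at 48 h, 20 µM for test agents and 0.5 µM for controls. Staining is Hoechst 33258/propidium iodide double staining with fluorescence microscopy. Blue nuclei are viable or early-to-mid apoptotic, and pink nuclei are late apoptotic or necrotic. Apoptosis and necrosis are scored from chromatin condensation as % of cells. Cells are grown at 37 °C in 5% CO2 in RPMI, DMEM or McCoy's 5A with 10–15% heat-inactivated FCS.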

Caco-2 [4] = assay: Induction of apoptosis in human Caco2 cells at 0.5 uM after 48 hrs by Hoechst 33258/propidium iodide staining based phase contrast microscopic analysis; type: functional; in short: as §2
HT-29 [5] = assay: Antiproliferative activity against human HT-29 cells after 24 and 72 hrs by MTT assay; type: functional, cell-based; in short: as §1
HeLa [6] = assay: Induction of apoptosis in human HeLa cells at 0.5 uM after 48 hrs by Hoechst 33258/propidium iodide staining based phase contrast microscopic analysis; type: functional; in short: as §2
HeLa [7] = assay: Antiproliferative activity against human HeLa cells after 24 and 72 hrs by MTT assay; type: functional, cell-based; in short: as §1
HeLa [8] = assay: Induction of necrosis in human HeLa cells at 0.5 uM after 48 hrs by Hoechst 33258/propidium iodide staining based phase contrast microscopic analysis; type: functional; in short: as §2
MCF7 [9] = assay: Induction of apoptosis in human MCF7 cells at 0.5 uM after 48 hrs by Hoechst 33258/propidium iodide staining based phase contrast microscopic analysis; type: functional; in short: as §2
HT-29 [10] = assay: Induction of apoptosis in human HT-29 cells at 0.5 uM after 48 hrs by Hoechst 33258/propidium iodide staining based phase contrast microscopic analysis; type: functional; in short: as §2
HL-60 [11] = assay: Induction of necrosis in human HL60 cells at 0.5 uM after 48 hrs by Hoechst 33258/propidium iodide staining based phase contrast microscopic analysis; type: functional; in short: as §2
HT-29 [12] = assay: Induction of necrosis in human HT-29 cells at 0.5 uM after 48 hrs by Hoechst 33258/propidium iodide staining based phase contrast microscopic analysis; type: functional; in short: as §2
[13] = Antiproliferative activity against human Saos2 cells after 24 and 72 hrs by MTT assay; type: functional, cell-based; conditions: SAOS-2; in short: as §1
HL-60 [14] = assay: Induction of apoptosis in human HL60 cells at 0.5 uM after 48 hrs by Hoechst 33258/propidium iodide staining based phase contrast microscopic analysis; type: functional; in short: as §2
SAOS-2 [15] = assay: Induction of necrosis in human Saos2 cells at 0.5 uM after 48 hrs by Hoechst 33258/propidium iodide staining based phase contrast microscopic analysis; type: functional; in short: as §2
SAOS-2 [16] = assay: Induction of apoptosis in human Saos2 cells at 0.5 uM after 48 hrs by Hoechst 33258/propidium iodide staining based phase contrast microscopic analysis; type: functional; in short: as §2
MCF7 [17] = assay: Induction of necrosis in human MCF7 cells at 0.5 uM after 48 hrs by Hoechst 33258/propidium iodide staining based phase contrast microscopic analysis; type: functional; in short: as §2

IC50 (HL-60 [1]): 330 nM | IC50 (Caco-2 [2]): 350 nM | IC50 (HT-29 [5]): 310 nM | IC50 (HeLa [7]): 340 nM
SMILES: COc1cccc2c1C(=O)c1c(O)c3c(c(O)c1C2=O)C[C@@](O)(C(=O)CO)C[C@@H]3O[C@H]1C[C@H](N)[C@H](O)[C@H](C)O1 [DOXORUBICIN]
Activity (Caco-2 [3]): 47% | Activity (Caco-2 [4]): 4% | Activity (HeLa [6]): 2% | Activity (HeLa [8]): 28% | Activity (MCF7 [9]): 1% | Activity (HT-29 [10]): 5% | Activity (HL-60 [11]): 45% | Activity (HT-29 [12]): 49% | IC50 [13]: 330 nM | Activity (HL-60 [14]): 2% | Activity (SAOS-2 [15]): 34% | Activity (SAOS-2 [16]): 2% | Activity (MCF7 [17]): 44%
